Active and inactive are the calls of the source. The calls are words filed in the database; no cut-off is given here.
Legend:
[1] = Cytotoxicity against human WI38 cells up to 5 uM after 72 hrs by Alamar Blue assay; type: cell-based; details: wi-38, 72 h
In short: (§1)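 In vitro cytotoxicity was read by the colorimetric resazurin (AlamarBlue) assay of cell viability. The panel covered human non-small cell lung NCI-H460, CNS glioma SF-268, breast MCF-7, metastatic breast adenocarcinoma MDA-MB-231, metastatic prostate adenocarcinoma PC-3M and neuroblastoma CHP-100 cancer lines, plus normal human lung fibroblast WI-38 cells.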

CHP100 = assay: Cytotoxicity against human CHP100 cells up to 5 uM after 72 hrs by Alamar Blue assay; type: functional, cell-based; in short: as §1
MDA-MB-231 [2] = assay: Cytotoxicity against human MDA-MB-231 cells up to 5 uM after 72 hrs by Alamar Blue assay; type: functional, cell-based; in short: as §1
PC-3M = assay: Cytotoxicity against human PC3M cells up to 5 uM after 72 hrs by Alamar Blue assay; type: functional, cell-based; in short: as §1
MCF7 [3] = assay: Cytotoxicity against human MCF7 cells up to 5 uM after 72 hrs by Alamar Blue assay; type: functional, cell-based; in short: as §1
SF-268 [4] = assay: Cytotoxicity against human SF268 cells up to 5 uM after 72 hrs by Alamar Blue assay; type: functional, cell-based; in short: as §1
NCI-H460 [5] = assay: Cytotoxicity against human NCI-H460 cells up to 5 uM after 72 hrs by Alamar Blue assay; type: functional, cell-based; in short: as §1
MDA-MB-231 [6] = assay: Cytotoxicity against human MDA-MB-231 cells after 72 hrs by Alamar Blue assay; type: functional, cell-based; in short: as §1
[7] = Cytotoxicity against human PC3M cells after 72 hrs by Alamar Blue assay; type: functional, cell-based, PC-3M
In short: (§2)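 Resazurin-based colorimetric cell viability read-out on human cancer cells (MCF-7 breast; PC-3M metastatic prostate adenocarcinoma), run in vitro in a panel that also included normal human lung fibroblast WI-38 cells.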

MCF7 [8] = assay: Cytotoxicity against human MCF7 cells after 72 hrs by Alamar Blue assay; type: functional, cell-based; in short: as §2
SF-268 [9] = assay: Cytotoxicity against human SF268 cells after 72 hrs by Alamar Blue assay; type: functional, cell-based; in short: as §1
NCI-H460 [10] = assay: Cytotoxicity against human NCI-H460 cells after 72 hrs by Alamar Blue assay; type: functional, cell-based; in short: as §1
[11] = Cytotoxicity against human CHP100 cells after 72 hrs by Alamar Blue assay; type: functional, cell-based; details: CHP100, 72 h; in short: as §1
[12] = Cytotoxicity against human WI38 cells after 72 hrs by Alamar Blue assay; type: cell-based; details: WI-38, 72 h; in short: as §1

Compound	Activity [1]	Activity (CHP100)	Activity (MDA-MB-231 [2])	Activity (PC-3M)	Activity (MCF7 [3])	Activity (SF-268 [4])	Activity (NCI-H460 [5])	other results
CC(C)=CCC[C@@]1(C(=O)O)[C@H]2C/C=C(\C)CC/C=C(\C)CC[C@H]1[C@@]1(CC2)CO1	Non-toxic	inactive	inactive	inactive	inactive	inactive	inactive	–
COc1cc2c(c3oc4cccc(O)c4c(=O)c13)[C@@H]1C=CO[C@@H]1O2 [STERIGMATOCYSTIN]	–	–	–	–	–	–	–	IC50 (MDA-MB-231 [6]; mda-mb-231): 2750 nM; IC50 ([7]; pc-3m): 3230 nM; IC50 (MCF7 [8]; mcf7): 3630 nM; IC50 (SF-268 [9]; sf-268): 2960 nM; IC50 (NCI-H460 [10]; nci-h460): 3410 nM
CC(C)=CCC[C@@]1(C(=O)O)[C@H]2C/C=C(\C)CC/C=C(\C)CC[C@H]1[C@H](C=O)CC2	Non-toxic	inactive	inactive	inactive	inactive	inactive	inactive	–
CC(C)=CCC[C@@]1(C=O)[C@H]2C/C=C(\C)CC/C=C(\C)CC[C@H]1[C@@]1(CC2)CO1	Non-toxic	inactive	inactive	inactive	inactive	inactive	inactive	–
CC(C)=CCc1ccc2c(c1O)C(=O)c1c(O)cc(C)c3c1C(O2)C(C(C)(C)O)CO3 (stereo unspecified)	Non-toxic	inactive	inactive	inactive	inactive	inactive	inactive	–
C=C(C)[C@H]1COc2c(C)cc3oc4ccc(CC=C(C)C)c(O)c4c(=O)c3c2[C@H]1O (relative stereo)	Non-toxic	inactive	inactive	inactive	inactive	inactive	inactive	–
CC(C)=CCC[C@@]1(C(=O)O)[C@H]2C/C=C(\C)CC/C=C(\C)CC[C@H]1[C@@H](C=O)CC2	Non-toxic	inactive	inactive	inactive	inactive	inactive	inactive	–
COc1cccc2c1C(=O)c1c(O)c3c(c(O)c1C2=O)C[C@@](O)(C(=O)CO)C[C@@H]3O[C@H]1C[C@H](N)[C@H](O)[C@H](C)O1 [DOXORUBICIN]	–	–	–	–	–	–	–	IC50 [11]: 790 nM; IC50 (MDA-MB-231 [6]; Homo sapiens, MDA-MB-231, 72 h): 680 nM; IC50 ([7]; Homo sapiens, PC-3M, 72 h): 270 nM; IC50 (SF-268 [9]; Homo sapiens, SF-268, 72 h): 310 nM; IC50 (NCI-H460 [10]; Homo sapiens, NCI-H460, 72 h): 50 nM
CC(C)=CCC[C@@]1(C(=O)O)[C@@H]2CC=C(CO)[C@@H]1CC/C(C)=C/CC/C(C)=C/C2	Non-toxic	inactive	inactive	inactive	inactive	inactive	inactive	–
COc1ccc(C(=O)O[C@H]2C=COC=C3C[C@]45SSSS[C@](Cc6ccc(O)cc6)(C(=O)N4[C@@H]32)N(C)C5=O)cc1O	–	–	–	–	–	–	–	IC50 [12]: 240 nM; IC50 [11]: 100 nM; IC50 (MDA-MB-231 [6]; Homo sapiens, MDA-MB-231, 72 h): 60 nM; IC50 ([7]; Homo sapiens, PC-3M, 72 h): 170 nM; IC50 (MCF7 [8]; Homo sapiens, MCF7, 72 h): 140 nM; IC50 (SF-268 [9]; Homo sapiens, SF-268, 72 h): 60 nM; IC50 (NCI-H460 [10]; Homo sapiens, NCI-H460, 72 h): 150 nM

Source: ChEMBL document CHEMBL3091338, “Secoemestrin D, a cytotoxic epitetrathiodioxopiperizine, and emericellenes A-E, five sesterterpenoids from Emericella sp. AST0036, a fungal endophyte of Astragalus lentiginosus1” (J Nat Prod, 2013)
